Results pooled from the literature.
Protocols differ between the studies behind these lines.
Target: Serine/threonine-protein kinase TAO1 (TAOK1, Homo sapiens, UniProt Q7L7X3)
Sequence (Q7L7X3 1-1001, as in one of the studies): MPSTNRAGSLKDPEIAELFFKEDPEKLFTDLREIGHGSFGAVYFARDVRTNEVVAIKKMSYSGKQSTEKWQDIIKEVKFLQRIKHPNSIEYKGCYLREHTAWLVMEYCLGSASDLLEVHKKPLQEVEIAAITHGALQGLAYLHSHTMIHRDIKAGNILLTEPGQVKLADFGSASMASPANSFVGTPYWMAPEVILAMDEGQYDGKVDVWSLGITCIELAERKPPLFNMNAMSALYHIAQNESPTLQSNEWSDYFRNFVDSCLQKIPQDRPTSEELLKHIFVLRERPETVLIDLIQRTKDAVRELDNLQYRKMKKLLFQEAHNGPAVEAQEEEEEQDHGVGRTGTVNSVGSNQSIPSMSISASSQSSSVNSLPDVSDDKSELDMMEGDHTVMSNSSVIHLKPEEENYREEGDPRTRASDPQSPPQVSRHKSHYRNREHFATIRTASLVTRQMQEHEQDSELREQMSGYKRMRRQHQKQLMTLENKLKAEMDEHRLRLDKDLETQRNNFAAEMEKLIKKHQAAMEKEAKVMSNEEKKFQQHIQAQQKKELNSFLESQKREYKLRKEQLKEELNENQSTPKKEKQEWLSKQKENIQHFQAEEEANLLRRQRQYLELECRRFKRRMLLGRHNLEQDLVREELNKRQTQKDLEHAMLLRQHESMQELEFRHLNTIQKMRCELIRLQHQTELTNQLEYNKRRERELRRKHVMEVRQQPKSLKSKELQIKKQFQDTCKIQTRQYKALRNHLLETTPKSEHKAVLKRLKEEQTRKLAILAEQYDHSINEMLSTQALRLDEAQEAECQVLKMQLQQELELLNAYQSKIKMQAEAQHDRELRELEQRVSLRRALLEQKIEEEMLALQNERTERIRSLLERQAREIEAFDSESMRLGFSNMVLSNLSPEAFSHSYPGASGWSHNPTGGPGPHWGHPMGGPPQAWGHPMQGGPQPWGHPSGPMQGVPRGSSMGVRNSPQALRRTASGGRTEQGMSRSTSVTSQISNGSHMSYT

Compound	test	setting	measurement	result
Cn1c(=O)n(-c2ccc(C(C)(C)C#N)cc2)c2c3cc(-c4cnc5ccccc5c4)ccc3ncc21	enzyme activity, inhibitor	10 µM	remaining activity	81%
FC(F)(F)Oc1cccc(-c2cnc3ccc(-c4ccncc4)nn23)c1	enzyme activity, inhibitor, radiometric	5 µM	activity vs control	87%
Cc1c(C(=O)O)cc(-c2ccc(C3CCNCC3)cc2)c2ccc(-c3ccc(C(F)(F)F)cc3)cc12	binding, competition with immobilised ligand	1 µM	remaining binding	100%
Cc1cc(NC(=O)c2cccc3cc(-c4cccc5[nH]nc(N)c45)ccc23)ccc1F	enzyme activity, inhibitor	0.1 µM	activity vs control	103%
N#CCCc1ccc2c(c1)-c1[nH]c3ccc([N+](=O)[O-])cc3c1CC(=O)N2	cell-free assay	0.5 µM	remaining signal	73.1%
FC(F)c1nc2ccccc2n1-c1nc(N2CCOCC2)nc(N2CCOCC2)n1	enzyme activity, inhibitor	10 µM	remaining activity	93%
O=C(Nc1cccnn1)N1CC(C/C=C/c2cncc(Oc3ccc(C(F)(F)F)cn3)n2)C1	cell-free assay, competition with immobilised ligand	1 µM	remaining binding	91%
Cc1ccc(C(=O)Nc2ccc(CN3CCN(C)CC3)c(C(F)(F)F)c2)cc1C#Cc1cnc2cccnn12	enzyme activity, inhibitor	23.5 nM	remaining activity	67%
C[C@H](c1ccnc(Nc2nc3ccc(-c4cc(N(C)C)ncn4)cc3[nH]2)c1)N1CCN(C(=O)CC(F)(F)F)CC1	cell-free assay, competition with immobilised ligand	0.1 µM	remaining binding	100%
Cc1ccc(C(=O)NCc2ccsc2)cc1C#Cc1cn(C(C)C)c2ncnc(N)c12	enzyme activity, inhibitor	1 µM	activity vs control	48%
CCN(CC)CCNC(=O)c1c(C)[nH]c(/C=C2\C(=O)Nc3ccc(F)cc32)c1C	cell-free assay	0.5 µM	remaining signal	71.5%
CNC(=O)Nc1ccc2c(c1)CC[C@@]21OC(=O)N(CC(=O)N(Cc2ccc(F)cc2)[C@@H](C)C(F)(F)F)C1=O	cell-free assay, competition with immobilised ligand	1 µM	remaining binding	94%
COc1cc(Nc2cnc(C#N)c(O[C@H](C)CN(C)C)n2)ncc1-c1cnn(C)c1	enzyme activity, inhibitor, radiometric	1 µM	remaining activity	87%
CC(C)(O)[C@H]1CC[C@H](Nc2ccc3ncc(-c4cccc(C(F)(F)F)c4)n3n2)CC1	enzyme activity, inhibitor	1 µM	remaining activity	82.6%
Cc1ccc(NC(=O)c2ccc(C)c(C(F)(F)F)c2)cc1C#Cc1nn(C2CCC(O)CC2)c2ncnc(N)c12 (centres unmarked)	cell-free assay	10 µM	remaining signal	18%
CCN(CC)c1ccc(C2=NNC(=O)CC2C)cc1[N+](=O)[O-] (centres unmarked)	enzyme activity, inhibitor	10 µM	remaining activity	115%
Cc1nc(C2CCN(C(=O)c3ccc(OC(F)(F)F)cc3N)CC2)c2ncc(N3CCN(C)CC3)cc2n1	cell-free assay, competition with immobilised ligand	1 µM	remaining binding	100%
O=C1NC(=O)c2cc(Nc3ccc(F)cc3)c(Nc3ccc(F)cc3)cc21	cell-free assay	0.5 µM	remaining signal	90.3%
COc1ccc2cc(OCC3(C(=O)O)CN(C(=O)c4ccc(F)cc4)C3)ccc2c1	cell-free assay, competition with immobilised ligand	1 µM	remaining binding	100%
O=C(Nc1cnn(-c2csc(C(=O)NC3COC3)c2)c1)Nc1c(F)cccc1Cl	enzyme activity, inhibitor	5 µM	remaining activity	90.6%
